IDH1 mut inh: blocks human IDH1 R132H reductase activity. O75874. diaphorase/resazurin fluorescence, 60 min. inhibition, % at 10 µM. 0.18% of 70,000 active. AID 624101; in the data active means inhibition above about 34%; inconclusive means no clear call, values can overlap the other calls; inactive means below about 11%;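 further: 0% = DMSO and 100% = no enzyme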
KDM4C inh: blocks human GASC-1 (KDM4C) demethylase activity. 0.15% of 96,000 active. inhibition, % at 12.5 µM. GST-KDM4C 2-372, H3K9me3 peptide, LANCE TR-FRET. Q9H3R0;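 active means mean replicate inhibition above about 25%, with at least 55% of replicates also reaching it, limit read from the data, passing the limit was not always enough; inconclusive means only one of those two conditions met; inactive means neither condition met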
Target sequence (Q9H3R0 2-372 limits assumed): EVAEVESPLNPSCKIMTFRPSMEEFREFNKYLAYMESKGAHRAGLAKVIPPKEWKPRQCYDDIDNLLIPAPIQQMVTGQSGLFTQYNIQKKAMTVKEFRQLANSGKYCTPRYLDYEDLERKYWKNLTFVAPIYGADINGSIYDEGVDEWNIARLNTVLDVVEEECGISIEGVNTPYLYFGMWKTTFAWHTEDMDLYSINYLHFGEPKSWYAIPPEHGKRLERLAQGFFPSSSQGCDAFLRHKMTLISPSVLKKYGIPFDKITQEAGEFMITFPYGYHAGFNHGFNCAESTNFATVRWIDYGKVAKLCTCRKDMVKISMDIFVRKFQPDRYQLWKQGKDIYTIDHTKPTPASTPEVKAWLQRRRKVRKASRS
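Material: GST-tagged GASC-1 (JMJD2C) catalytic fragment, aa 2-372 / Quantity: enzyme final amount 10 nM / Medium: HEPES buffer, pH 7.5, plus ascorbate / Doses: one test concentration per compound / Incubation: 30 min reaction, 60 min detection, RT / Measured by: LANCE TR-FRET / Read-out: inhibition from TR-FRET ratio decrease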
Pf Dd2 inh: P. falciparum Dd2 growth inhibition. AID 1159554. activity change, % at 10 µM. SYBR Green, 72 h; stronger effect = lower value. 2.3% of 94,000 active; in the data active means activity change below about -80%; inconclusive means no clear call, values can overlap the other calls
T cruzi growth-1: blocks T. cruzi growth in NIH3T3 culture; 5.9% of 77,000 active; T. cruzi beta-gal in NIH3T3, GalScreen luminescence, 90 h; AID 624255; inhibition, % at 8.34 µM;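 active means mean inhibition above about 93%, with at least 55% of replicates each passing it, limit read from the data, passing the limit was not always enough; inconclusive means only one of those two conditions holds; inactive means neither condition holds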
T cruzi growth-2: inhibitors of T. cruzi proliferation; inhibition, % at 8.35 µM; T. cruzi beta-gal in NIH3T3, GalScreen luminescence, 90 h; 72% of 5,600 active; shares compounds with T cruzi growth-1;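 active means mean replicate inhibition above about 95% and at least 55% of replicates individually reaching it, limit read from the data; inconclusive means only one of the two criteria is met; inactive means neither criterion is met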
T cruzi growth-3: inhibitors of T. cruzi proliferation; T. cruzi beta-gal in NIH3T3, GalScreen luminescence, 90 h; 21% of 5,600 active; inhibition, % at 2.09 µM; shares compounds with T cruzi growth-1; AID 651740;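 active means mean inhibition above about 95%, with at least 55% of replicates also reaching it, limit read from the data; inconclusive means meets just one of the two conditions; inactive means meets neither condition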;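 further: plate controls were neutral control median for no effect and positive control median for full effect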
3T3 cytotox: NIH/3T3 (mouse) viability loss | shares compounds with T cruzi growth-1 | NIH/3T3 viability, CellTiter-Glo ATP luminescence, 90 h | cytotoxicity (signal decrease), % at 8.35 µM | 14% of 5,600 active;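 active means mean signal decrease across replicates above about 35% based on untreated-well scatter, with enough replicates individually passing, limit read from the data; inconclusive means no rule stated though some were filed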;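 further: 0% = median of neutral control wells and 100% = median of positive control wells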
NIH3T3 tox 2: NIH/3T3 (mouse) viability loss; shares compounds with T cruzi growth-1; NIH/3T3 viability, CellTiter-Glo ATP luminescence, 90 h; inhibition, % at 24.9 µM; 56% of 5,600 active; AID 651744;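 active means mean loss of cell viability signal at or above a set limit, and enough replicates individually reaching it; inconclusive means meets only the mean limit or only the replicate share; inactive means meets neither condition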;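 further: 0% = median of neutral control wells and 100% = median of positive control wells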
The depositor's hits bear a star; ? = inconclusive; / = no result given. An excerpt weighted towards active compounds, which were near 5.8% of everything screened.

SMILES	IDH1 mut inh	KDM4C inh	Pf Dd2 inh	T cruzi growth-1	T cruzi growth-2	T cruzi growth-3	3T3 cytotox	NIH3T3 tox 2
O=S(=O)(c1ccc(F)cc1)N1CCCCN2[C@H](C1)[C@@H](c1ccc(-c3ccccc3F)cc1)[C@@H]2CO	/	/	14	107*	101*	65	21	42*
C[C@@H]1CN([C@H](C)CO)C(=O)c2cc(/C=C/c3ccccc3)cnc2O[C@@H]1CN(C)Cc1ccccc1F	3	-2	-24	116*	92	58	-1	35*
C[C@H](CO)N1C[C@H](C)[C@@H](CN(C)Cc2ccc(C(=O)Nc3ccccc3N)cc2)Oc2c(NC(=O)c3cnccn3)cccc2C1=O	/	0	-92*	106*	104*	104*	32	52*
C[C@@H]1CCCCO[C@@H](CN(C)CC2CC2)[C@@H](C)CN([C@H](C)CO)C(=O)c2cc(NC(=O)Nc3ccccc3)ccc2O1	/	-1	-84*	97*	39	3	-2	7
Cc1cc([N+](=O)[O-])ccc1NC(=O)CN1C(=O)COc2ccc(Cl)cc21	1	/	/	/	/	/	/	/
C[C@@H]1CCCCO[C@H](CN(C)C(=O)c2ccncc2)[C@H](C)CN([C@@H](C)CO)C(=O)c2cc(NC(=O)c3ccccc3)ccc2O1	/	-1	7	43	/	/	/	/
COc1ccc(-c2ccc3c(c2)O[C@@H](CN(C)C(=O)Nc2ccccc2F)[C@@H](C)CN([C@H](C)CO)S3(=O)=O)cc1	0	14	-86*	97*	106*	57	48*	39*
N#C[C@@H]1[C@H](c2ccc(C3=CCCC3)cc2)[C@@H](CO)N1C(=O)NC1CCCC1	/	1	-77	50	/	/	/	/
COc1ccccc1-c1ccc2c(c1)[C@H]1[C@H](CCN1C(=O)C1CCOCC1)[C@@H](CO)N2	/	0	-23	100*	106*	88	-5	-29
OC[C@@H]1[C@H](c2ccc(-c3cccc(F)c3)cc2)[C@H]2CN(CCC(F)(F)F)CCCCN12	/	-2	-74	107*	99*	85	27	104*
CC=Cc1ccc2n(c1=O)C[C@@H]1[C@@H](CO)[C@H](C(=O)NCc3ccccc3Cl)N(S(C)(=O)=O)[C@H]21 (mixture of isomers)	/	0	/	98*	81	8	-13	2
C[C@H]1CN([C@@H](C)CO)S(=O)(=O)c2ccc(C3=CCCC3)cc2O[C@H]1CN(C)Cc1ccncc1	1	4	-34	105*	102*	92	19	31*
CNC[C@H]1Oc2c(NC(=O)C3CCOCC3)cccc2C(=O)N([C@H](C)CO)C[C@@H]1C	0	-1	0	28	/	/	/	/
C[C@@H]1CN([C@@H](C)CO)C(=O)c2cc(NC(=O)C3CCCCC3)ccc2O[C@@H]1CN(C)Cc1ccc(Cl)c(Cl)c1	1	1	1	?	103*	95	12	39*
C[C@@H]1CCCCO[C@H](CN(C)C(=O)Nc2ccc(C(F)(F)F)cc2)[C@H](C)CN([C@@H](C)CO)C(=O)c2cc(NC(=O)NC3CCCCC3)ccc2O1	0	-1	-71	117*	110*	83	7	?
Cc1ccccc1S(=O)(=O)N1CC[C@@H]2[C@H]1c1cc(-c3ccccc3)ccc1N(C)[C@H]2CO	/	0	-70	98*	107*	115*	12	103*
C[C@@H]1CCCCO[C@@H](CN(C)Cc2ccc(C(F)(F)F)cc2)[C@@H](C)CN([C@H](C)CO)C(=O)c2cc(NC(=O)C3CCCCC3)ccc2O1	-1	-1	38	70	/	/	/	/
Cc1noc(C)c1S(=O)(=O)N(C)C[C@H]1OCCCC[C@H](C)Oc2ccc(NC(=O)Nc3ccc(C(F)(F)F)cc3)cc2C(=O)N([C@H](C)CO)C[C@H]1C	/	1	-76	96	/	/	/	/
O=C(Cc1ccncc1)N[C@H]1CC[C@H](CCn2cc(-c3ccccc3F)nn2)O[C@H]1CO	-1	-1	18	-8	/	/	/	/
